The source made the active and inactive calls. The rule behind the calls is not given here.
Assays:
dengue virus type 2 [1] = assay: (§1) Resistance index, ratio of EC50 for antiviral activity against NS3 T606A mutant containing Dengue virus 2 isolate P12-II infected in human HuH7 cells using viral isolates selected by serial passaging in presence of DMSO incubated for 3 days by viral reduction assay to EC50 for antiviral activity against Dengue virus 2 isolate P0 infected in human HuH7 cells incubated for 3 days by viral reduction assay; format: functional
dengue virus type 2 [2] = assay: as §1, with “P12-I” for “P12-II”; format: functional
dengue virus type 2 [3] = assay: Antiviral activity against Dengue virus 2 isolate P0 infected in human HuH7 cells incubated for 3 days by viral reduction assay; format: functional, organism-based; conditions: isolate P0, Huh-7, 72 h
dengue virus type 2 [4] = assay: (§2) Antiviral activity against NS3 T606A mutant and NS4B V63L mutant containing Dengue virus 2 isolate P12-VI infected in human HuH7 cells using viral isolates selected by serial passaging in presence of test compound incubated for 3 days by viral reduction assay; format: functional, organism-based; conditions: Huh-7, 72 h
dengue virus type 2 [5] = assay: (§3) Antiviral activity against NS4B V63M and P104S mutant containing Dengue virus 2 isolate P12-V infected in human HuH7 cells using viral isolates selected by serial passaging in presence of test compound incubated for 3 days by viral reduction assay; format: functional, organism-based; conditions: Huh-7, 72 h
dengue virus type 2 [6] = assay: (§4) Antiviral activity against NS4B V63M mutant containing Dengue virus 2 isolate P12-IV infected in human HuH7 cells using viral isolates selected by serial passaging in presence of test compound incubated for 3 days by viral reduction assay; format: functional, organism-based; conditions: Huh-7, 72 h
dengue virus type 2 [7] = assay: Antiviral activity against NS3 T606A mutant and NS4B V63M mutant containing Dengue virus 2 isolate P12-III infected in human HuH7 cells using viral isolates selected by serial passaging in presence of test compound incubated for 3 days by viral reduction assay; format: functional, organism-based; conditions: Huh-7, 72 h
dengue virus type 2 [8] = assay: Antiviral activity against NS3 T606A mutant containing Dengue virus 2 isolate P12-II infected in human HuH7 cells using viral isolates selected by serial passaging in presence of DMSO incubated for 3 days by viral reduction assay; format: functional, organism-based; conditions: Huh-7, 72 h
dengue virus type 2 [9] = assay: Antiviral activity against NS3 T606A mutant containing Dengue virus 2 isolate P12-I infected in human HuH7 cells using viral isolates selected by serial passaging in presence of DMSO incubated for 3 days by viral reduction assay; format: functional, organism-based; conditions: Huh-7, 72 h
[10] = Cytotoxicity in human HuH7 replicon cells infected with Dengue virus 2 NGC assessed as reduction in cell viability incubated for 48 hrs by Cell-titer-Glo reagent based assay; parameters: species or system Huh-7
How it was run: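 Huh7 cells or Huh7 replicon cells plated, then held at 37 °C with 5% CO₂ overnight. Exposed to 2-fold serial compound dilutions for 48 h, in duplicate. Viability read with CellTiter-Glo and normalized to 0.45% DMSO wells set at 100%. CC50 from four-parameter logistic fit.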

dengue virus type 4 = assay: Antiviral activity against Dengue virus 4 D4MY01-22713 infected in human HuH7 replicon cells expressing Renilla luciferase and neomycin-resistance genes assessed as reduction in viral replication incubated for 48 hrs by luciferase reporter replicon-based assay; format: functional, organism-based; conditions: D4MY01-22713, Huh-7, 48 h
How it was run: (§5)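 Huh7 cells stably carrying a Renilla luciferase/neomycin-resistance replicon (DENV-1 WestPac, DENV-2 NGC, DENV-3 D3MY05-34640 or DENV-4 D4MY01-22713). Cells seeded at 10k per well and incubated overnight at 37 °C, 5% CO2. Then exposed to 2-fold serial compound dilutions for 48 h, in duplicate. Luciferase read with a live-cell substrate. EC50 from four-parameter logistic fit.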

dengue virus type 3 = assay: Antiviral activity against Dengue virus 3 D3MY05-34640 infected in human HuH7 replicon cells expressing Renilla luciferase and neomycin-resistance genes assessed as reduction in viral replication incubated for 48 hrs by luciferase reporter replicon-based assay; format: functional, organism-based; conditions: D3MY05-34640, Huh-7, 48 h; how it was run: as §5
dengue virus type 2 [11] = assay: Antiviral activity against Dengue virus 2 NGC infected in human HuH7 replicon cells expressing Renilla luciferase and neomycin-resistance genes assessed as reduction in viral replication incubated for 48 hrs by luciferase reporter replicon-based assay; format: functional, organism-based; conditions: Huh-7, 48 h; how it was run: as §5
dengue virus type 1 = assay: Antiviral activity against Dengue virus 1 WestPac infected in human HuH7 replicon cells expressing Renilla luciferase and neomycin-resistance genes assessed as reduction in viral replication incubated for 48 hrs by luciferase reporter replicon-based assay; format: functional, organism-based; conditions: Huh-7, 48 h; how it was run: as §5
dengue virus type 2 [12] = assay: as §1, with “mutant and NS4B V63M mutant” for “mutant”, “P12-III” for “P12-II”, “test compound” for “DMSO”; format: functional
dengue virus type 2 [13] = assay: as §4, with “Resistance index, ratio of EC50 for antiviral” for “Antiviral”, “assay to EC50 for antiviral activity against Dengue virus 2 isolate P0 infected in human HuH7 cells incubated for 3 days by viral reduction assay” for “assay”; format: functional
dengue virus type 2 [14] = assay: as §3, with “Resistance index, ratio of EC50 for antiviral” for “Antiviral”, “assay to EC50 for antiviral activity against Dengue virus 2 isolate P0 infected in human HuH7 cells incubated for 3 days by viral reduction assay” for “assay”; format: functional
dengue virus type 2 [15] = assay: as §1, with “mutant and NS4B V63L mutant” for “mutant”, “P12-VI” for “P12-II”, “test compound” for “DMSO”; format: functional
dengue virus type 2 [16] = assay: Antiviral activity against Dengue virus 2 D2Y98P infected in A129 mouse model of dengue viremia assessed as reduction in viral loads in sera at 100 mg/kg, po BID for 3 days measured day 3 postinfection by viral plaque assay relative to control; format: functional
How it was run: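 A129 mice (IFN-α/β receptor knockout), 3 weeks old, n = 6 per group; DENV-2 D2Y98P stock grown in BHK-21 cells, 100 µL at 10⁷ PFU/ml given subcutaneously. Oral dosing started immediately, twice daily for 3 days, as a suspension in 2.5% DMSO, 50% PEG-400 and 47.5% DPBS, or vehicle alone. Retro-orbital bleed on day 3 p.i.; plasma viremia measured by plaque assay; unpaired parametric test.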

dengue virus type 2 [17] = assay: as §2, with “(R)-5'-Chloro-3-((S)-1-(4-chlorophenyl)ethyl)-1'-(2-(dimethylamino)ethyl)-4,6-dihydrospiro[[1,2,3]triazolo[4,5-b]-pyridine-7,3'-indoline]-2',5(3H)-dione” for “test compound”; format: functional, organism-based; conditions: Huh-7
dengue virus type 2 [18] = assay: as §1, with “mutant and NS4B V63L mutant” for “mutant”, “P12-VI” for “P12-II”, “(R)-5'-Chloro-3-((S)-1-(4-chlorophenyl)ethyl)-1'-(2-(dimethylamino)ethyl)-4,6-dihydrospiro[[1,2,3]triazolo[4,5-b]-pyridine-7,3'-indoline]-2',5(3H)-dione” for “DMSO”; format: functional
dengue virus type 2 [19] = assay: Antiviral activity against Dengue virus 2 NGC infected in human HuH7 cells incubated for 48 hrs by viral titer reduction assay; format: functional, organism-based; conditions: Huh-7, 48 h
How it was run: (§6)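 Huh7 cells seeded the day before, then infected with DENV-2 NGC or D2Y98P at MOI 0.3 in the presence of 2-fold serial compound dilutions, in triplicate. After 48 h at 37 °C, infectious virus in the culture fluid was titrated by plaque assay. EC50 from four-parameter logistic fit.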

dengue virus type 2 [20] = assay: Antiviral activity against Dengue virus 2 D2Y98P infected in A129 mouse model of dengue viremia assessed as reduction in viral morbidity by measuring body weight at 100 mg/kg, po BID for 3 days measured day 3 postinfection by viral plaque assay relative to control; format: functional, organism-based
[21] = Tmax in Sprague-Dawley rat at 20 mg/kg, po measured up to 24 hrs by LC-MS/MS analysis; format: ADME, organism-based; conditions: in vivo
How it was run: (§7)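 Male SD rats, n = 3, fasted 12 h, given 20 mg/kg orally. Comparison arm given 10 mg/kg as an iv bolus, n = 3. Both formulated in DMSO:20% HP-β-CD in saline (1:9). Plasma sampled from 15 min (5 min iv) to 24 h. Analysed by LC-MS/MS against an 8-point standard curve with 6 QCs. Parameters derived by non-compartmental analysis.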

[22] = Clearance in Sprague-Dawley rat at 20 mg/kg, po measured up to 24 hrs by LC-MS/MS analysis; format: ADME, organism-based; conditions: in vivo
How it was run: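 Male SD rats, N = 3, fasted 12 h; oral 20 mg/kg (alongside a 10 mg/kg i.v. bolus arm) formulated as DMSO solution : 20% HP-β-CD in saline = 1:9. Plasma sampled at 15 min, 30 min, 1, 2, 4, 8 and 24 h. Levels measured by LC-MS/MS against an 8-point standard curve with 6 QCs; parameters from non-compartmental analysis.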

[23] = Oral bioavailability n Sprague-Dawley rat at 20 mg/kg measured up to 24 hrs by LC-MS/MS analysis; format: ADME, organism-based; conditions: in vivo; how it was run: as §7
dengue virus type 2 [24] = assay: Antiviral activity against Dengue virus 2 D2Y98P infected in human HuH7 cells incubated for 48 hrs by viral titer reduction assay; format: functional, organism-based; conditions: Huh-7, 48 h; how it was run: as §6

Question: For `C[C@@H](c1ccc(Cl)cc1)n1nnc2c1NC(=O)C[C@]21C(=O)N(CCN(C)C)c2ccc(Cl)cc21`, which “Ratio EC50” value (dengue virus type 2 [1]) is on record?
Answer: The value was 0.93.

Question: What about the “Ratio EC50” value (dengue virus type 2 [2]) of the same compound?
Answer: The value was 0.8.

Question: And the EC50 (dengue virus type 2 [3])?
Answer: Its EC50 is 0.06 µM.

Question: What about the EC50 (dengue virus type 2 [4]) of the same compound?
Answer: Its EC50 is > 6 µM.

Question: And the EC50 (dengue virus type 2 [5])?
Answer: The EC50 was > 6 µM.

Question: What about the EC50 (dengue virus type 2 [6]) of the same compound?
Answer: Its EC50 is > 6 µM.

Question: What about the EC50 (dengue virus type 2 [7]) of the same compound?
Answer: The EC50 was > 6 µM.

Question: And the EC50 (dengue virus type 2 [8])?
Answer: Its EC50 is 0.056 µM.

Question: What about the EC50 (dengue virus type 2 [9]) of the same compound?
Answer: The EC50 was 0.048 µM.

Question: And the CC50 at 48 h [10]?
Answer: Its CC50 at 48 h is > 10 µM.

Question: And the EC50 (dengue virus type 4)?
Answer: Its EC50 is > 5 µM.

Question: And the EC50 (dengue virus type 3)?
Answer: Its EC50 is 0.002 µM.

Question: And the EC50 (dengue virus type 2 [11])?
Answer: The EC50 was 0.025 µM.

Question: And the EC50 (dengue virus type 1)?
Answer: Its EC50 is > 5 µM.

Question: And the “Ratio EC50” value (dengue virus type 2 [12])?
Answer: The value was >100.

Question: What about the “Ratio EC50” value (dengue virus type 2 [13]) of the same compound?
Answer: Its value is >100.

Question: What about the “Ratio EC50” value (dengue virus type 2 [14]) of the same compound?
Answer: Its value is >100.

Question: And the “Ratio EC50” value (dengue virus type 2 [15])?
Answer: Its value is >100.

Question: Which EC50 (dengue virus type 2 [3]) does the source give for `CC(C)CCN1C(=O)[C@]2(CC(=O)Nc3c2nnn3[C@@H](C)c2ccc(Cl)cc2)c2cc(Cl)ccc21` here?
Answer: The EC50 was 0.123 µM.

Question: What about the CC50 at 48 h [10] of the same compound?
Answer: The CC50 at 48 h was > 10 µM.

Question: And the EC50 (dengue virus type 4)?
Answer: The EC50 was > 5 µM.

Question: What about the EC50 (dengue virus type 3) of the same compound?
Answer: Its EC50 is 0.035 µM.

Question: And the EC50 (dengue virus type 2 [11])?
Answer: The EC50 was 0.16 µM.

Question: What about the EC50 (dengue virus type 1) of the same compound?
Answer: The EC50 was 0.78 µM.

Question: And the log reduction (dengue virus type 2 [16])?
Answer: The log reduction was 2.4.

Question: And the EC50 (dengue virus type 2 [17])?
Answer: The EC50 was 1.96 µM.

Question: What about the “Ratio EC50” value (dengue virus type 2 [18]) of the same compound?
Answer: The value was 16.

Question: What about the EC50 (dengue virus type 2 [19]) of the same compound?
Answer: Its EC50 is 0.1 to 0.108 µM.

Question: What about the Activity (dengue virus type 2 [20]) of the same compound?
Answer: Its Activity is “Active”.

Question: What about the Tmax [21] of the same compound?
Answer: Its Tmax is 1 h.

Question: And the CL/F [22]?
Answer: The CL/F was 59.5 mL/min/kg.

Question: What about the bioavailability [23] of the same compound?
Answer: The bioavailability was 30%.

Question: And the EC50 (dengue virus type 2 [24])?
Answer: The EC50 was 0.13 µM.

Reference: ChEMBL document CHEMBL4414551, “Design, Synthesis, and Biological Evaluation of Substituted 4,6-Dihydrospiro[[1,2,3]triazolo[4,5-b]pyridine-7,3'-indoline]-2',5(3H)-dione Analogues as Potent NS4B Inhibitors for the Treatment of Dengue Virus Infection” (J Med Chem, 2019)
